Laboratory results as given in ChEMBL document CHEMBL3351655, “Scaffold decoration at positions 5 and 8 of 1,2,4-triazolo[1,5-c]pyrimidines to explore the antagonist profiling on adenosine receptors: a preliminary structure-activity relationship study” (J Med Chem, 2014).

Columns and labels:
[1] = biological target: Adenosine receptors; A1 & A3 (Homo sapiens) (UniProt P30542+P0DMS8); test: Selectivity ratio of Ki for human adenosine A1 receptor expressed in CHO cells to Ki for human adenosine A3 receptor expressed in CHO cells; type: cell-based
Adenosine receptor A1 = biological target: T1, Adenosine receptor A1 (Homo sapiens, UniProt P30542); test: Displacement of [3H]CCPA from human adenosine A1 receptor expressed in CHO cells; type: cell-based
T1 sequence (P30542 whole entry): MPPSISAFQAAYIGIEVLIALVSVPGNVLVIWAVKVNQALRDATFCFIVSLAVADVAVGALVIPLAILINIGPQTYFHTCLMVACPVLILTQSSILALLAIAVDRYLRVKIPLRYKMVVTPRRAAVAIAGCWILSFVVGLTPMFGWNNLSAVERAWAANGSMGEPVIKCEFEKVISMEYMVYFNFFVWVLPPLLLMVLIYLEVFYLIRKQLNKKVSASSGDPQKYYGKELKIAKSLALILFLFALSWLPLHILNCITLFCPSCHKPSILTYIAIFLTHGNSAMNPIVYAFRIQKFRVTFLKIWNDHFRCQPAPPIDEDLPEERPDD
How it was run: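 Stably transfected CHO cells were homogenised and spun at 1000g to remove nuclei and fragments. Membranes were then pelleted at 100 000g, resuspended in binding buffer, frozen in liquid nitrogen and stored. Radioligand was [³H]CCPA, with nonspecific binding defined by 1 mM theophylline.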

Adenosine receptor A2a = Adenosine receptor A2a (Homo sapiens, UniProt P29274); test: Displacement of [3H]NECA from human adenosine A2A receptor expressed in CHO cells; type: cell-based
CHO [2] = test: Selectivity ratio of Ki for human adenosine A2A receptor expressed in CHO cells to Ki for human adenosine A3 receptor expressed in CHO cells; type: cell-based
CHO [3] = test: Selectivity ratio of Ki for human adenosine A1 receptor expressed in CHO cells to Ki for human adenosine A2A receptor expressed in CHO cells; type: cell-based
Adenosine receptor A3 = biological target: T2, Adenosine receptor A3 (Homo sapiens, UniProt P0DMS8); test: Displacement of [3H]NECA from human adenosine A3 receptor expressed in CHO cells; type: cell-based
T2 sequence (P0DMS8 whole entry): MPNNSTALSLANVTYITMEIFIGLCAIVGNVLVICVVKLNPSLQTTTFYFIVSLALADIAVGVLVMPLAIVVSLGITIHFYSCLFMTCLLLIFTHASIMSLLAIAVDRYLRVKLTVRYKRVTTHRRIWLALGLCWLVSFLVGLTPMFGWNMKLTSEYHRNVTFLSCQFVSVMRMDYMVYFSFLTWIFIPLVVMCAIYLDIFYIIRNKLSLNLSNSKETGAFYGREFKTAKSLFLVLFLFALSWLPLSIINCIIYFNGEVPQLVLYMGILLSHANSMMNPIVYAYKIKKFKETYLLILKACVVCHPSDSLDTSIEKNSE
How it was run: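 Radioligand [³H]NECA was used on membranes from stably transfected CHO cells, prepared by a 1000g clearing spin then pelleting at 100 000g. Pellets were resuspended in binding buffer, frozen in liquid nitrogen and stored. Nonspecific binding was defined with 100 μM R-PIA.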

Adenosine receptor A2b = biological target: T3, Adenosine receptor A2b (Homo sapiens, UniProt P29275); test: Antagonist activity at human adenosine A2B receptor expressed in CHO cells assessed as inhibition of NECA-stimulated adenylyl cyclase activity; type: functional, cell-based
T3 sequence (P29275 whole entry): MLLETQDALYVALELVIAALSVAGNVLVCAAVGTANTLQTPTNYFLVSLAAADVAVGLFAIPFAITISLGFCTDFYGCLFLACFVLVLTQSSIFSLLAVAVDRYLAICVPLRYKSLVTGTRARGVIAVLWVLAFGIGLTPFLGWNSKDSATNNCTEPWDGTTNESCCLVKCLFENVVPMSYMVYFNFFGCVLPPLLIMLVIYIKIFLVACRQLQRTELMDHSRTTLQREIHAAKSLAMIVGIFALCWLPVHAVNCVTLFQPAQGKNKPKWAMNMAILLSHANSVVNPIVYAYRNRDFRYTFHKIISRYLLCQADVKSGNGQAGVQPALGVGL
How it was run: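 Membranes from stably transfected CHO cells, made with a single high-speed centrifugation of the homogenate. Incubated 20 min with about 150 000 cpm [α-³²P]ATP, in a mixture without EGTA and NaCl. IC50 for concentration-dependent inhibition of NECA-stimulated adenylyl cyclase was fitted with the Hill equation and converted to Ki by Cheng–Prusoff.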

Chain of Adenosine receptor A2a (P29274 whole entry): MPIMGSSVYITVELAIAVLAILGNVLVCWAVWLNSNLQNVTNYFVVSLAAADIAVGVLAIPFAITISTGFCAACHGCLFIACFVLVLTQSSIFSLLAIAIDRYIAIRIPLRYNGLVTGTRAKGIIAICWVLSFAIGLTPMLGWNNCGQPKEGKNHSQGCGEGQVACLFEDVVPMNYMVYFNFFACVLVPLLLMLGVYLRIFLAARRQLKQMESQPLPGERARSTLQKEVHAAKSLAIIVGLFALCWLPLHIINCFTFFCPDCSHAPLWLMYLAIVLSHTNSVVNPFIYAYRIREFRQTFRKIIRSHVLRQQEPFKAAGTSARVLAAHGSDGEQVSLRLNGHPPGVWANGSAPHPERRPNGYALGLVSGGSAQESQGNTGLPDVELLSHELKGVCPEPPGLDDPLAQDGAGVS

Row | Structure (SMILES) | Ratio Ki [1] | Ki (Adenosine receptor A1) [µM] | Ki (Adenosine receptor A2a) [µM] | Ratio Ki (CHO [2]) | Ratio Ki (CHO [3]) | Ki (Adenosine receptor A3) [µM] | Ki (Adenosine receptor A2b) [µM]
1 | CCOC(=O)c1cnc(NOC)n2nc(-c3ccco3)nc12 | 5.47 | 6.51 | 0.21 | 0.18 | 31 | 1.19 | > 10
2 | CCOC(=O)c1cnc(NC2CCCCC2)n2nc(-c3ccco3)nc12 | 1.08 | 0.141 | 0.0589 | 0.45 | 2.39 | 0.131 | > 10
3 | CCOC(=O)c1cnc(N2CCCC2)n2nc(-c3ccco3)nc12 | 18.7 | 15.6 | 10.2 | 12.2 | 1.53 | 0.836 | > 10
4 | CCCCC(CC)CNc1ncc(C(=O)OCC)c2nc(-c3ccco3)nn12 (stereo unspecified) | 29.3 | 1.15 | 0.215 | 5.47 | 5.35 | 0.0393 | > 10
5 | CCNc1ncc(C(=O)O)c2nc(-c3ccco3)nn12 | 24.8 | 11.9 | 3.68 | 7.67 | 3.23 | 0.48 | > 10
6 | Nc1ncc(C(=O)NCCc2ccccc2)c2nc(-c3ccco3)nn12 | 0.41 | 0.0571 | 0.0111 | 0.08 | 5.14 | 0.14 | 5.32
7 | CCOC(=O)c1cnc(NC2CC2)n2nc(-c3ccco3)nc12 | 6.38 | 0.0607 | 0.0374 | 3.93 | 1.62 | 0.00952 | 2.26
8 | CCOC(=O)c1cnc(N)n2nc(-c3ccco3)nc12 | 0.78 | 0.185 | 0.00332 | 0.01 | 55.7 | 0.238 | 1.11
9 | O=C(O)c1cnc(NCc2ccc(F)cc2)n2nc(-c3ccco3)nc12 | > 7.14 | > 100 | 6.39 | 0.46 | > 15.6 | 14 | > 30
10 | CCOC(=O)c1cnc(NCc2ccc(OC)cc2)n2nc(-c3ccco3)nc12 | 21.7 | 1.25 | 0.142 | 2.46 | 8.8 | 0.0576 | 4.81
11 | O=C(O)c1cnc(NC2CC2)n2nc(-c3ccco3)nc12 | 6.73 | 1.11 | 0.596 | 3.61 | 1.86 | 0.165 | > 10
12 | COc1ccc(CNc2ncc(C(=O)O)c3nc(-c4ccco4)nn23)cc1OC | 6.02 | 0.958 | 5.32 | 33.4 | – | 0.159 | > 30
13 | O=C(Nc1ccccc1)Nc1ncc(C(=O)NCCc2ccccc2)c2nc(-c3ccco3)nn12 | 0.27 | 0.365 | 0.0514 | 0.04 | 7.1 | 1.35 | > 30
14 | CCOC(=O)c1cnc(NCC(C)C)n2nc(-c3ccco3)nc12 | 1.87 | 0.0456 | 0.0444 | 1.82 | 1.03 | 0.0244 | 7.15
15 | COc1ccc(CCCn2ncc3c2nc(N)n2nc(-c4ccco4)nc32)cc1 | – | 1.11 | – | – | – | > 10 | > 10
16 | CNc1ncc(C(=O)O)c2nc(-c3ccco3)nn12 | > 6.29 | > 100 | > 100 | > 6.29 | – | 15.9 | > 10
17 | CCOC(=O)c1cnc(NN2CCOCC2)n2nc(-c3ccco3)nc12 | – | > 100 | > 100 | – | – | > 30 | > 10
18 | O=C(O)c1cnc(NCc2ccc(Cl)cc2)n2nc(-c3ccco3)nc12 | > 8.62 | > 100 | > 100 | > 8.62 | – | 11.6 | > 30
